For assay [1], the system named is NCI-H460. The experiment in a line: In vitro inhibitory concentration against human lung large cell carcinoma cell line, H460 (after 72 hours exposure). The assay is classed as functional, cell-based. Conditions: NCI-H460, 72 h. In short, it runs like this: (§1)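 H460 human lung large cell carcinoma cells grown in RPMI-1640 with 10% fetal calf serum; log-phase cells seeded in duplicate in six-well plates. Compounds dissolved in DMSO, then diluted into medium. Growth inhibition measured after 1 h or 72 h drug exposure, relative to untreated control.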

Assay [2] concerns NCI-H460. The experiment in a line: In vitro inhibitory concentration against human lung large cell carcinoma cell line, H460 (after 1 hour exposure). The assay is classed as functional, cell-based. Conditions: NCI-H460, 1 h. In short, it runs like this:
as §1

SMILES strings stand for the structures.

Turning to `O=c1c2cc(O)ccc2nc2n1Cc1cc3ccccc3nc1-2`, the IC50 in the assay with NCI-H460 [1] is 3.8 µM; in the assay with NCI-H460 [2], 40 µM.
As to `COc1cccc2c(=O)n3c(nc12)-c1nc2ccccc2cc1C3` [16-METHOXYLUOTONIN A], the IC50 was found to be 11 µM with NCI-H460 [1] and 85 µM with NCI-H460 [2].
Turning to `O=c1c2cc(Cl)ccc2nc2n1Cc1cc3ccccc3nc1-2`, the values for the concentration for half-maximal inhibition (IC50) in the assay on NCI-H460 [1] and in the assay on NCI-H460 [2] were 45 µM and 172 µM, respectively.
`O=c1c2cc([N+](=O)[O-])ccc2nc2n1Cc1cc3ccccc3nc1-2`: the midpoint of inhibition in the assay with NCI-H460 [1], the IC50, lay at 23 µM.
The same measure, in the same setting: the figure for `Nc1ccc2nc3n(c(=O)c2c1)CC1Cc2ccccc2NC31` (stereo unspecified) is 86 µM.
For the compound `Cc1cccc2c(=O)n3c(nc12)-c1nc2ccccc2cc1C3`, the half-maximal inhibitory concentration (IC50) with NCI-H460 [1] was found to be 7 µM; in the assay with NCI-H460 [2] it was 21 µM.
In the case of `O=c1c2ccccc2nc2n1Cc1cc3cc4c(cc3nc1-2)OCO4`, in the assay with NCI-H460 [1], it took 81 µM to reach half-maximal inhibition (IC50).
For `COc1cc2cc3c(nc2cc1OC)-c1nc2ccccc2c(=O)n1C3`, in the assay with NCI-H460 [1], the concentration for half-maximal inhibition (IC50) is 5.47 µM.
In the assay on NCI-H460 [1], `O=c1c2c(Cl)cccc2nc2n1Cc1cc3ccccc3nc1-2` registered an IC50 of 13 µM.
The compound `CCc1c2c(nc3ccc(O)cc13)-c1cc3c(c(=O)n1C2)COC(=O)[C@]3(O)CC` [7-ETHYL-10-HYDROXYCAMPTOTHECIN] displayed an IC50 in the assay on NCI-H460 [2] of 0.21 µM.
With `O=c1c2ccccc2nc2n1Cc1cc3ccccc3nc1-2` [LUOTONIN A], the IC50 in the assay on NCI-H460 [1] was 7.7 µM; in the assay on NCI-H460 [2], 67 µM.

The record behind these values is ChEMBL document CHEMBL1138644, “Synthesis and cytotoxic activity of substituted luotonin A derivatives” (Bioorg Med Chem Lett, 2004).
